Source: ChEMBL document CHEMBL1255444, “In vitro antibacterial activities of JNJ-Q2, a new broad-spectrum fluoroquinolone” (Antimicrob Agents Chemother, 2010)

Assays:
Assay type in all cases: functional
[1] = system: Streptococcus pneumoniae; assay: Antibacterial activity against Streptococcus pneumoniae isolate OC6608 by broth microdilution method
Procedure, shortened: (§1)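 CLSI M07-A7 broth microdilution MIC. Medium was cation-adjusted Mueller-Hinton broth. For S. pneumoniae it was Mueller-Hinton supplemented with 5% lysed horse blood. CLSI quality-control strains were included as appropriate.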

[2] = system: Enterococcus faecium; assay: Antibacterial activity against Enterococcus faecium by broth microdilution method
Procedure, shortened: (§2)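 MICs by CLSI M07-A7 broth microdilution in cation-adjusted Mueller-Hinton medium. For S. pneumoniae the medium was supplemented with 5% lysed horse blood. CLSI quality control strains were run alongside as appropriate.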

[3] = system: Staphylococcus aureus; assay: Antibacterial activity against methicillin-resistant Staphylococcus aureus by broth microdilution method; procedure, shortened: as §1
[4] = system: Staphylococcus aureus; assay: Antibacterial activity against methicillin-resistant Staphylococcus aureus isolate OC11223 by broth microdilution method; procedure, shortened: as §1
[5] = system: Staphylococcus aureus; assay: Antibacterial activity against methicillin-resistant Staphylococcus aureus isolate OC11696 by broth microdilution method; procedure, shortened: as §1
[6] = system: Citrobacter freundii; assay: Antibacterial activity against Citrobacter freundii by broth microdilution method; procedure, shortened: as §2
[7] = system: Haemophilus influenzae; assay: Antibacterial activity against Haemophilus influenzae by broth microdilution method; procedure, shortened: as §2
[8] = system: Enterococcus faecalis; assay: Antibacterial activity against Enterococcus faecalis ATCC 29212 by broth microdilution method; procedure, shortened: as §2
[9] = system: Moraxella catarrhalis; assay: Antibacterial activity against Moraxella catarrhalis by broth microdilution method; procedure, shortened: as §2
[10] = system: Streptococcus pneumoniae; assay: Antibacterial activity against Streptococcus pneumoniae isolate OC7376 by broth microdilution method; procedure, shortened: as §1
[11] = system: Streptococcus pneumoniae; assay: Antibacterial activity against Streptococcus pneumoniae ATCC 49619 by broth microdilution method; procedure, shortened: as §2
[12] = system: Streptococcus pneumoniae; assay: Antibacterial activity against Streptococcus pneumoniae isolate OC7368 by broth microdilution method; procedure, shortened: as §1
[13] = system: Streptococcus pneumoniae; assay: Antibacterial activity against Streptococcus pneumoniae isolate OC7348 by broth microdilution method; procedure, shortened: as §1
[14] = system: Providencia stuartii; assay: Antibacterial activity against Providencia stuartii by broth microdilution method; procedure, shortened: as §2
[15] = system: Staphylococcus epidermidis; assay: Antibacterial activity against methicillin-susceptible Staphylococcus epidermidis by broth microdilution method
[16] = system: Staphylococcus aureus; assay: Antibacterial activity against methicillin-resistant Staphylococcus aureus isolate OC12501 by broth microdilution method; procedure, shortened: as §1
[17] = system: Staphylococcus aureus; assay: Antibacterial activity against methicillin-resistant Staphylococcus aureus isolate OC11521 harboring gyrA S84L/S85P, parC E84G mutant gene by broth microdilution method; procedure, shortened: as §1
[18] = system: Streptococcus pneumoniae; assay: Antibacterial activity against Streptococcus pneumoniae isolate OC5462 by broth microdilution method; procedure, shortened: as §1
[19] = system: Pseudomonas aeruginosa; assay: Antibacterial activity against Pseudomonas aeruginosa ATCC 27853 by broth microdilution method; procedure, shortened: as §2
[20] = system: Staphylococcus aureus; assay: Antibacterial activity against methicillin-resistant Staphylococcus aureus isolate OC8530 harboring gyrA S84L and parC I143V mutant gene by broth microdilution method
Procedure, shortened: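 CLSI M07-A7 broth microdilution MIC in cation-adjusted Mueller-Hinton medium. For S. pneumoniae the medium was supplemented with 5% lysed horse blood. CLSI quality-control strains were included as appropriate.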

[21] = system: Escherichia coli; assay: Antibacterial activity against ciprofloxacin-resistant Escherichia coli by broth microdilution method; procedure, shortened: as §1
[22] = system: Streptococcus pneumoniae; assay: Antibacterial activity against Streptococcus pneumoniae isolate OC6790 by broth microdilution method; procedure, shortened: as §1
[23] = system: Staphylococcus epidermidis; assay: Antibacterial activity against methicillin-, ciprofloxacin-resistant Staphylococcus epidermidis by broth microdilution method
[24] = system: Staphylococcus aureus; assay: Antibacterial activity against methicillin-resistant Staphylococcus aureus isolate OC17042 harboring gyrA S84L/G106D, parC S80F and parE D732N mutant gene by broth microdilution method; procedure, shortened: as §1
[25] = system: Streptococcus pneumoniae; assay: Antibacterial activity against Streptococcus pneumoniae isolate OC6610 by broth microdilution method; procedure, shortened: as §1
[26] = system: Staphylococcus aureus; assay: Antibacterial activity against Staphylococcus aureus […] by broth microdilution method; procedure, shortened: as §1
[27] = system: Streptococcus pneumoniae; assay: Antibacterial activity against Streptococcus pneumoniae OC7453 harboring gyrA S81F mutant gene by agar dilution method
Procedure, shortened: (§3)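 MICs for the resistance-selection studies were determined by CLSI agar dilution on Mueller-Hinton medium. For S. pneumoniae the medium was supplemented with 5% lysed horse blood. For MRSA fluctuation-assay strains an arithmetic agar dilution scheme was used for a more precise MIC.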

[28] = system: Serratia marcescens; assay: Antibacterial activity against Serratia marcescens by broth microdilution method; procedure, shortened: as §2
[29] = system: Staphylococcus aureus; assay: Antibacterial activity against methicillin-resistant Staphylococcus aureus isolate OC4222 harboring gyrA S84L and parC S80F mutant gene by broth microdilution method; procedure, shortened: as §1
[30] = system: Streptococcus pneumoniae; assay: Antibacterial activity against Streptococcus pneumoniae isolate OC7189 by broth microdilution method; procedure, shortened: as §1
[31] = system: Streptococcus pneumoniae; assay: Antibacterial activity against Streptococcus pneumoniae isolate OC6585 by broth microdilution method; procedure, shortened: as §1
[32] = system: Streptococcus pyogenes; assay: Antibacterial activity against Streptococcus pyogenes by broth microdilution method; procedure, shortened: as §2
[33] = system: Staphylococcus aureus; assay: Antibacterial activity against methicillin-susceptible Staphylococcus aureus by broth microdilution method
[34] = system: Streptococcus pneumoniae; assay: Antibacterial activity against Streptococcus pneumoniae OC6755 harboring gyrA S81F and parC S79Y mutant gene by agar dilution method; procedure, shortened: as §3
[35] = system: Staphylococcus epidermidis; assay: Antibacterial activity against methicillin-resistant Staphylococcus epidermidis by broth microdilution method
[36] = system: Streptococcus agalactiae; assay: Antibacterial activity against Streptococcus agalactiae by broth microdilution method; procedure, shortened: as §2
[37] = Antibacterial activity against Streptococcus sp. group C by broth microdilution method
Procedure, shortened: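 MICs by broth microdilution following CLSI M07-A7 in cation-adjusted Mueller-Hinton medium, using isolates from the J&JPRD culture collection. CLSI quality control strains were included as appropriate.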

[38] = system: Staphylococcus aureus; assay: Antibacterial activity against methicillin-resistant Staphylococcus aureus isolate OC2838 by broth microdilution method; procedure, shortened: as §1
[39] = system: Staphylococcus aureus; assay: Antibacterial activity against methicillin-, ciprofloxacin-resistant Staphylococcus aureus by broth microdilution method; procedure, shortened: as §1
[40] = system: Proteus mirabilis; assay: Antibacterial activity against Proteus mirabilis by broth microdilution method; procedure, shortened: as §2
[41] = system: Streptococcus pneumoniae; assay: Antibacterial activity against Streptococcus pneumoniae R6 by agar dilution method; procedure, shortened: as §3
[42] = system: Klebsiella aerogenes; assay: Antibacterial activity against Enterobacter aerogenes by broth microdilution method; procedure, shortened: as §2
[43] = system: Streptococcus pneumoniae; assay: Antibacterial activity against Streptococcus pneumoniae OC7452 harboring parC S79Y mutant gene by agar dilution method; procedure, shortened: as §3

COc1c(N2C[C@@H]3CCCN[C@@H]3C2)c(F)cc2c(=O)c(C(=O)O)cn(C3CC3)c12 [MOXIFLOXACIN]
> 8 µg/mL: MIC90 [6]
32 µg/mL: MIC50 [14] | MIC [17] | MIC50 [21]
0.5 µg/mL: MIC [27] | MIC50 [28] | MIC50 [40] | MIC90 [40]
0.03 µg/mL: MIC90 [7]
2 µg/mL: MIC [1] | MIC50 [3] | MIC50 [6] | MIC [10] | MIC50 [19] | MIC [20] | MIC50 [23] | MIC50 [26] | MIC [29] | MIC50 [35]
0.12 µg/mL: MIC [32] | MIC50 [32] | MIC50 [37] | MIC [41] | MIC50 [42]
8 µg/mL: MIC90 [3] | MIC [13] | MIC [24] | MIC90 [26] | MIC [31] | MIC [34] | MIC90 [39]
0.06 µg/mL: MIC [4] | MIC [9] | MIC50 [9] | MIC90 [9] | MIC50 [15] | MIC [33] | MIC50 [33]
1 µg/mL: MIC [5] | MIC [16] | MIC [18] | MIC90 [28]
4 µg/mL: MIC50 [2] | MIC90 [11] | MIC [12] | MIC90 [19] | MIC [22] | MIC90 [23] | MIC90 [35] | MIC [38] | MIC50 [39]
64 µg/mL: MIC90 [14]
16 µg/mL: MIC90 [8] | MIC [25]
> 16 µg/mL: MIC90 [2]
0.25 µg/mL: MIC [8] | MIC50 [8] | MIC50 [11] | MIC [30] | MIC90 [32] | MIC50 [36] | MIC90 [36] | MIC90 [37] | MIC90 [42] | MIC [43]
0.015 µg/mL: MIC50 [7]
128 µg/mL: MIC90 [21]
